DENV2 CPE: DENV2-induced cell death inhibition. DENV2-infected cells, cytopathic effect rescue, plate reader. CPE inhibition, % at 9.99 µM. actives 1.7% (n = 350,000); in the data active = CPE inhibition above about 20%, passing the limit was not always enough; inconclusive = no clear call, values can overlap the other calls; tested in BHK-21 cells;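 also: 0% = median of neutral control wells and 100% = median of positive control wells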
E-sel inducer: induces E-selectin expression in human endothelial cells | actives 0.37% (n = 260,000) | activation, % at 7.58 µM | P16581 | HUVEC E-selectin immunofluorescence imaging; normalized: neutral wells 0, TNF-alpha wells 100 | AID 686992;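 active = mean E-selectin-positive cell signal at least 10% of the positive control, reached in at least 60% of replicates, without over 20% cell loss; inconclusive = no rule given, readout overlaps actives, possibly toxicity-flagged; inactive = the rest, including those meeting only one limit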
Target sequence (P16581 whole entry, looked up): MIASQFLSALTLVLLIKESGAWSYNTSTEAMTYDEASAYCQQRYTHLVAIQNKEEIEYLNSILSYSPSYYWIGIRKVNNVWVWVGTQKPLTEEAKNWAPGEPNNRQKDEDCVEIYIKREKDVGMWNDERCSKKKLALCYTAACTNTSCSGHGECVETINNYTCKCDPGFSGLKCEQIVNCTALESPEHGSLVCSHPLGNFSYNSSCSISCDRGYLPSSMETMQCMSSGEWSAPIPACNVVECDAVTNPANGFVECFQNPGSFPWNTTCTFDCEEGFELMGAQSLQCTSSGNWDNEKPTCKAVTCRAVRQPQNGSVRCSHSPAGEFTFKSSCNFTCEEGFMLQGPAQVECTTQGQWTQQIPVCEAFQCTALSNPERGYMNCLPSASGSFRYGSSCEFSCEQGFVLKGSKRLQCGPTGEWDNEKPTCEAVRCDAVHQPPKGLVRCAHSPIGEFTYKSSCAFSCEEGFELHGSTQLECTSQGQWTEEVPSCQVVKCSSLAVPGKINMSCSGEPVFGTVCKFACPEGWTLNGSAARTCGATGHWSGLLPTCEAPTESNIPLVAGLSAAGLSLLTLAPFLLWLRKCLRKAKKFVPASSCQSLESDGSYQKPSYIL
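assay system = HUVEC, human umbilical vein endothelial cells | input = 3,000 HUVEC seeded per well | medium = EGM-2 growth medium on 0.1% gelatin-coated wells | dosing = one compound dose added by pin transfer | signal = immunofluorescence imaging | read-out basis = % PE-positive cells | control set = TNF-alpha, DMSO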
SIRT5 inh: blocks human SIRT5 desuccinylation of peptide. Purified SirT5, succinyl-peptide AMC, trypsin-coupled fluorescence. actives 1.1% (n = 330,000). inhibition, % at 15 µM; in the data active = inhibition above about 15%; inconclusive = no clear call, values can overlap the other calls
Starred values were filed as active, the others as inactive; u = inconclusive; x = no result shown; ! = not confirmed by another sample. Compounds with a hit are over-represented: about 2.9% of the library has one in this group of screens.

SMILES	DENV2 CPE	E-sel inducer	SIRT5 inh
CCC(=O)N1[C@@H](CO)[C@@H](c2ccccc2)C12CN(Cc1cc(F)ccc1F)C2	-11	0	-1
Cc1sc(-c2ccccn2)nc1OC(=O)c1ccc(F)cc1F	x	x	3
C[C@H]1CN([C@@H](C)CO)C(=O)c2cc(-c3ccccc3)cnc2O[C@H]1CN(C)C(=O)C1CCCCC1	12	0	-9
C[C@@H]1CN([C@@H](C)CO)C(=O)c2cc(Br)cnc2O[C@@H]1CN(C)S(C)(=O)=O	32*!	1	-3
O=C1CN(S(=O)(=O)c2ccccc2)C[C@@H]2[C@@H](c3ccc(C#Cc4ccccc4)cc3)[C@@H](CO)N12	4	2	x
CN(C)C(CNC(=O)CCC(=O)c1ccc(Br)cc1)c1ccccc1 (configuration not stated)	0	x	-4
Cc1cc(C)c(S(=O)(=O)N2CCCC(C(=O)NCCC3=CCCCC3)C2)c(C)c1 (configuration not stated)	7	x	-3
COc1ccc(CN(C)C[C@H]2OCCCC[C@@H](C)Oc3ccc(NS(=O)(=O)c4ccc(OC)cc4)cc3C(=O)N([C@H](C)CO)C[C@@H]2C)cc1	1	0	x
COc1ccc(CN2CCN(CCCc3ccccc3)C(CCO)C2)c(OC)c1 (configuration not stated)	6	x	18*
C[C@H](CO)N1C[C@H](C)[C@H](CN(C)Cc2ccncc2)Oc2ccc(NC(=O)Cc3ccccc3)cc2CC1=O	0	14	-2
COc1ccc(-c2nc(CCl)cs2)cc1OC	9	x	-10
COc1ccc2c3c([nH]c2c1)[C@H](CO)N(C(=O)NC(C)C)CC31CN(C(=O)C2CCCCC2)C1	u	0	x
CC(C)(C)S(=O)N1Cc2cc(C(=O)NCCCN3CCOCC3)nc(-c3cccc(-c4cc5ccccc5o4)c3)c2[C@@H]1CCO (some centres not stated)	16	-2	-2
CCCCCCCCN1C(=O)[C@H](CC(=O)NCCc2ccccc2OC)C[C@@]2(C(=O)OC)CCCCC=C12	-4	1	x
C[C@H]1CCCCO[C@H](CN(C)C(=O)Nc2cccc3ccccc23)[C@@H](C)CN([C@@H](C)CO)C(=O)c2cc(NS(=O)(=O)c3ccc(F)cc3)ccc2O1	26*	0	17*
CN(C)/C=C1/Oc2c(ccc3ccccc23)C1=O	-4	x	-3
O=C(COC(=O)CCC1CCCC1)Nc1ccc(Cl)cc1F	x	-1	x
CC(=O)NNC(=S)Nc1cccc(F)c1	-4	51*	x
O=C1C=CC(O)C2(CO)OC12 (configuration not stated)	25*	-1	-1
CCCNC(=O)C1(C)CCCN(Cc2ccc(C#N)cc2)C1 (configuration not stated)	48*	x	11
Clc1cccc(Cl)c1OCCCCN1CCCCC1	-2	0	-7
OCCCNc1nnc(-c2ccccc2)c2ccccc12	0	0	0
COc1ccc(-c2c(Sc3ccccc3)c3cc(-c4ccc(OC)c(F)c4)ccc3n2C)cc1	-5	0	-1
COc1ccc2sc(N(CCN(C)C)C(=O)/C=C/c3cccs3)nc2c1	-1	-2	2
CCCCN1C(=O)C(CC(=O)NC2CC2)CC(C(=O)N(CC)CC)=C1C (configuration not stated)	23*	0	x
SMILES	DENV2 CPE	E-sel inducer	SIRT5 inh
O=C1NCCN1c1ccc(CN2CCN(C3CCCCC3)C(CCO)C2)cc1 (configuration not stated)	-4	-1	10
C[C@@H]1CN([C@@H](C)CO)S(=O)(=O)c2ccc(C#Cc3ccccc3F)cc2O[C@@H]1CN(C)C(=O)c1ccc2c(c1)OCO2	-2	0	26*
O=C(NCC#CCOCc1ccccc1)c1ccccc1	3	x	x
CNC(=O)C[C@H]1CC[C@H]2[C@H](COc3ccc(NC(=O)Nc4ccccc4F)cc3C(=O)N2C)O1	-1	0	-9
COCCCNc1nc2cc(OC)c(OC)cc2c2nc(-c3ccccc3)nn12	9	0	21*
Cc1ccc(S(=O)(=O)N2CCN(C(=O)c3ccc(S(=O)(=O)N4CCCC4)cc3)CC2)cc1	16	x	-6
COCCNC(=O)C1(S(=O)(=O)c2ccccc2)CC=CC1	-3	0	x
CN(C)C(=O)[C@H]1[C@H](CO)[C@H]2Cn3c(ccc(-c4ccccc4)c3=O)[C@@H]1N2CCc1ccccc1	-3	0	-7
